pKi: −log10 of the molar value. Where a SMILES comes first, the peptide text is derived from it. [ ]: non-standard residue; d: D form. NMeF = CN[C@@H](Cc1ccccc1)C(=O)O Some results are limits rather than exact numbers.

The target of experiment [1] is Neuropeptide FF receptor 2 (Rattus norvegicus, UniProt Q9EQD2). The experiment is described as follows: Binding affinity for NPPF receptor in rat spinal cord membranes using the radioligand [125I]-[Tyr1]NPFF. It is filed as cell membranes, Membrane. In a few lines: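 Displacement of [125I][Tyr1]NPFF (0.1 nM final) from rat spinal cord membranes, 30 min at 25 °C, in 50 mM Tris-HCl pH 7.4 with 120 mM NaCl, 0.5% BSA, 0.1 mM bestatin, 1 mM EDTA, 0.5 mM diisopropylfluorophosphate. Unlabeled peptides 5×10^-11–10^-6 M; nonspecific binding with 10^-6 M [Tyr1]NPFF. Stopped by ice-cold buffer and centrifugation; pellet gamma-counted. Ki via Cheng-Prusoff from IC50; three determinations.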

Experiment [2] is filed under the species Mus musculus. The experiment is described as follows: Minimum effective dose able to significantly reverse morphine analgesia in male CDF1 mice by tail-flick test. It is filed as functional. The essentials:
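Analog (0, 1, 2.2, 8.8 or 22 nmol) coinjected icv with 5.5 nmol morphine in 150 mM NaCl, 10 mice per group. Radiant-heat tail-flick read 15 min later, baseline 2-3 s, 6 s cutoff defined as 100% analgesia. Percent antinociception = (Tt−Tc)/(6−Tc)×100.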

Chain of Neuropeptide FF receptor 2 (Q9EQD2 whole entry): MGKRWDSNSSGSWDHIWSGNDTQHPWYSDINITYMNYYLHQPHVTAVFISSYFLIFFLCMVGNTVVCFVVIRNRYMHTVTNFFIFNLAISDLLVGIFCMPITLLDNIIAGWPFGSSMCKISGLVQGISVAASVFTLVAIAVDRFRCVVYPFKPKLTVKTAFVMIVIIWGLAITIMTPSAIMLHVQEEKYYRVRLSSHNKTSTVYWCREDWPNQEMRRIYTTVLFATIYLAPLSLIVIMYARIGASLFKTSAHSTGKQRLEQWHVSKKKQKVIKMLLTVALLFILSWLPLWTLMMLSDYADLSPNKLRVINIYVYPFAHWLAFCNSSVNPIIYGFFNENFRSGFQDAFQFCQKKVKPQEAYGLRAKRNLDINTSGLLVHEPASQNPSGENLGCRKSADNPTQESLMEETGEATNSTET

For the compound `CC(C)C[C@H](N)C(=O)N[C@@H](Cc1ccccc1)C(=O)N[C@@H](CCC(N)=O)C(=O)N1CCC[C@@H]1C(=O)N[C@@H](CCC(N)=O)C(=O)N[C@@H](CCCNC(=N)N)C(=O)N[C@@H](Cc1ccccc1)C(N)=O`, in experiment [1], the pKi (commonly −log10 of the Ki, conventionally taken in molar units) was 7.48. In turn, `NC(=O)CC[C@H](NC(=O)[C@@H]1CCCN1C(=O)[C@@H](N)CCC(N)=O)C(=O)N[C@@H](CCCN=C(N)N)C(=O)N[C@@H](Cc1ccccc1)C(N)=O` had a pKi in experiment [1] of 7.68. In experiment [2], this compound displayed an MED of over 22 nmol. The compound `NC(=O)CC[C@H](NC(=O)[C@H]1CCCN1C(=O)[C@@H](N)CCC(N)=O)C(=O)N[C@@H](CCCN=C(N)N)C(=O)N[C@@H](Cc1ccccc1)C(N)=O` had a pKi in experiment [1] of 7.19.

The compound `CC(C)C[C@H](NC(=O)[C@@H](N)Cc1ccc(O)cc1)C(=O)N[C@@H](Cc1ccccc1)C(=O)N[C@@H](CCC(N)=O)C(=O)N1CCC[C@@H]1C(=O)N[C@@H](CCC(N)=O)C(=O)N[C@@H](CCCN=C(N)N)C(=O)N[C@@H](Cc1ccccc1)C(N)=O` showed a pKi in experiment [1] of 7.52. In experiment [1], `CC(C)C[C@H](NC(=O)[C@@H](N)Cc1ccc(O)cc1)C(=O)N[C@@H](Cc1ccccc1)C(=O)N[C@@H](CCC(N)=O)C(=O)N1CCC[C@H]1C(=O)N[C@@H](CCC(N)=O)C(=O)N[C@@H](CCCN=C(N)N)C(=O)N[C@@H](Cc1ccccc1)C(N)=O` had a pKi of 9.70. In addition, the MED in experiment [2] was 8.8 nmol. The compound `NC(=O)CC[C@H](NC(=O)[C@H]1CCCN1)C(=O)N[C@@H](CCCN=C(N)N)C(=O)N[C@@H](Cc1ccccc1)C(N)=O` showed a pKi in experiment [1] of 7.03. Still for that read-out and setting: then `NC(=O)CC[C@H](NC(=O)[C@H]1CCCN1C(=O)[C@H](CCC(N)=O)NC(=O)[C@@H](N)Cc1ccccc1)C(=O)N[C@@H](CCCN=C(N)N)C(=O)N[C@@H](Cc1ccccc1)C(N)=O`, with 7.35.

`NC(=O)CC[C@H](NC(=O)[C@@H]1CCCN1C(=O)[C@H](CCC(N)=O)NC(=O)[C@@H](N)Cc1ccccc1)C(=O)N[C@@H](CCCN=C(N)N)C(=O)N[C@@H](Cc1ccccc1)C(N)=O` had a pKi in experiment [1] of 9.37. In experiment [2], this compound had an MED of 22 nmol.

As to `CC(C)C[C@@H](NC(=O)[C@H](N)Cc1ccc(O)cc1)C(=O)N[C@H](Cc1ccccc1)C(=O)N[C@@H](CCC(N)=O)C(=O)N1CCC[C@H]1C(=O)N[C@@H](CCC(N)=O)C(=O)N[C@@H](CCCNC(=N)N)C(=O)N[C@@H](Cc1ccccc1)C(N)=O`, the pKi in experiment [1] is 9.00.

In the case of `CC(C)C[C@@H](NC(=O)[C@H](N)Cc1ccc(O)cc1)C(=O)N[C@@H](Cc1ccccc1)C(=O)N[C@@H](CCC(N)=O)C(=O)N1CCC[C@H]1C(=O)N[C@@H](CCC(N)=O)C(=O)N[C@@H](CCCN=C(N)N)C(=O)N[C@@H](Cc1ccccc1)C(N)=O`, in experiment [1], the pKi is 9.30.

For the compound `CC(C)C[C@H](N)C(=O)N[C@@H](Cc1ccccc1)C(=O)N[C@@H](CCC(N)=O)C(=O)N1CCC[C@H]1C(=O)N[C@@H](CCC(N)=O)C(=O)N[C@@H](CCCN=C(N)N)C(=O)N[C@@H](Cc1ccccc1)C(N)=O`, the pKi in experiment [1] is 9.70.

Compound `CC(C)C[C@H](NC(=O)[C@@H](N)Cc1ccccc1)C(=O)N[C@@H](Cc1ccccc1)C(=O)N[C@@H](CCC(N)=O)C(=O)N1CCC[C@H]1C(=O)N[C@@H](CCC(N)=O)C(=O)N[C@@H](CCCN=C(N)N)C(=O)N[C@@H](Cc1ccccc1)C(N)=O` yielded an MED in experiment [2] of 22 nmol. On to `N=C(N)NCCC[C@H](NC(=O)[C@@H](N)CCC(N)=O)C(=O)N[C@@H](Cc1ccccc1)C(N)=O` (H-Gln-Arg-Phe-NH2), for which the pKi in experiment [1] was 6.52. `CC(C)C[C@H](NC(=O)[C@H](N)Cc1ccc(O)cc1)C(=O)N(C)[C@@H](Cc1ccccc1)C(=O)N[C@@H](CCC(N)=O)C(=O)N1CCC[C@H]1C(=O)N[C@@H](CCC(N)=O)C(=O)N[C@@H](CCCN=C(N)N)C(=O)N[C@@H](Cc1ccccc1)C(N)=O` (H-[dY]L[NMeF]QPQRF-NH2) showed a pKi in experiment [1] of 9.80. This compound showed an MED in experiment [2] of 8.8 nmol.

Turning to `CC(C)C[C@@H](NC(=O)[C@H](N)Cc1ccc(O)cc1)C(=O)N(C)[C@@H](Cc1ccccc1)C(=O)N[C@@H](CCC(N)=O)C(=O)N1CCC[C@H]1C(=O)N[C@@H](CCC(N)=O)C(=O)N[C@@H](CCCNC(=N)N)C(=O)N[C@@H](Cc1ccccc1)C(N)=O` (H-[dY][dL][NMeF]QPQRF-NH2), the pKi in experiment [1] was 9.72.

In experiment [1], H-FLFGPQRF-NH2 gave a pKi of 8.00.

As for H-FLFQGQRF-NH2, the pKi in experiment [1] was 8.92. Also, in experiment [2], the MED came out at 8.8 nmol. With H-FLFQPGRF-NH2, the pKi in experiment [1] was 9.22. Consider H-FLYQPQRF-NH2, for which, in experiment [1], the pKi was 9.66.

(Values after ChEMBL document CHEMBL1127731, “Structure-activity study of neuropeptide FF: contribution of N-terminal regions to affinity and activity” (J Med Chem, 1994).)
